Experiments:
Mu-type opioid receptor [1] = biological target: Mu-type opioid receptor (Cavia porcellus, UniProt P97266); assay: Agonist activity at mu opioid receptor by inhibition of muscle contraction in electrically stimulated isolated guinea pig ileum; format: functional, tissue-based
Outline: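 Longitudinal muscle–myenteric plexus strips from male Hartley guinea pig ileum, 1 g tension, oxygenated Krebs at 37 °C, 15 min equilibration. Stimulated at 0.1 Hz, 0.4 ms, supramaximal voltage. Integrity checked with PL-017 (10 nM). Compound added until maximal inhibition. Inhibition taken as contraction height 1 min before versus 3 min after dosing. IC50 from Hill-equation fit.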

[2] = biological target: T1, Delta-type opioid receptor (Homo sapiens, UniProt P41143); assay: Displacement of [3H]DPDPE from human delta opioid receptor expressed in HN9.10 cells; format: cell-based
Outline: (§1)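 Membranes (50 µg) from HN9.10 neuroblastoma cells stably expressing rat MOR or human DOR. Buffer was 50 mM Tris pH 7.4 with bacitracin, bestatin, captopril, PMSF and 1 mg/mL BSA. Radioligand was [3H]DAMGO (MOR) or [3H]DPDPE (DOR), each 1.0 nM, with 10 test concentrations. Incubated 3 h at 25 °C, in duplicate. Nonspecific binding with 10 µM naloxone. Filtration, then scintillation counting.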

Mu-type opioid receptor [3] = biological target: T2, Mu-type opioid receptor (Rattus norvegicus, UniProt P33535); assay: Displacement of [3H]DAMGO from rat mu opioid receptor expressed in HN9.10 cells; format: cell-based; outline: as §1
[4] = biological target: T3, Cholecystokinin receptor type A (Homo sapiens, UniProt P32238); assay: Displacement of [125I]CCK8 from human CCK1 receptor expressed in HEK293 cells; format: cell-based
T3 sequence (P32238 whole entry): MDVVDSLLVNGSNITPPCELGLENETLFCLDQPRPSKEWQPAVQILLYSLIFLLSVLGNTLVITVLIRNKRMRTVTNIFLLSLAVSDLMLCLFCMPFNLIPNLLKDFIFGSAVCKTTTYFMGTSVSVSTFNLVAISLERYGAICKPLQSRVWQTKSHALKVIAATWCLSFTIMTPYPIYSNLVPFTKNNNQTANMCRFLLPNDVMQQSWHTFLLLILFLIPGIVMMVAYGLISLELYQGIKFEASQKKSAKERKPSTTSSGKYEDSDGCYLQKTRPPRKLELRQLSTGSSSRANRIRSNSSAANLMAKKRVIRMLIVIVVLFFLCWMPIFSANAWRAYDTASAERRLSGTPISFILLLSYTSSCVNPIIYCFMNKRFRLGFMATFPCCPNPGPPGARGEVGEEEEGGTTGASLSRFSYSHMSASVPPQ

[5] = biological target: Delta-type opioid receptor (Mus musculus, UniProt P32300); assay: Agonist activity at delta opioid receptor by inhibition of muscle contraction in electrically stimulated isolated mouse vas deferens; format: functional, tissue-based
Outline: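 Male ICR mouse vasa deferentia in 20-mL baths, 0.5 g tension, oxygenated Mg-free Krebs at 37 °C; field stimulation 0.1 Hz, 2.0 ms single pulses, supramaximal voltage. Tissue integrity checked with DPDPE (10 nM). Compound added cumulatively until maximal inhibition. Inhibition taken as mean contraction height for 1 min before dosing versus height 3 min after. IC50 from Hill-equation fit by nonlinear least squares.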

Mu-type opioid receptor [6] = biological target: T2, Mu-type opioid receptor; assay: (§2) Inhibition of [35S]GTP-gamma-S binding to rat mu opioid receptor expressed in CHO cells; format: functional, cell-based; conditions: read-out: EC50
Outline: (§3)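 CHO-expressed receptor membranes (10 µg) in 50 mM HEPES pH 7.4 with EDTA, 5 mM MgCl2, 30 µM GDP, DTT, 100 mM NaCl, PMSF, BSA and 0.1 nM [35S]GTPγS. Test drug at various concentrations, duplicate or triplicate, 90 min at 30 °C. Nonspecific binding with 10 µM GTPγS.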

[7] = biological target: T4, Gastrin/cholecystokinin type B receptor (Homo sapiens, UniProt P32239); assay: Displacement of [125I]CCK8 from human CCK2 receptor expressed in HEK293 cells; format: cell-based
T4 sequence (P32239 whole entry): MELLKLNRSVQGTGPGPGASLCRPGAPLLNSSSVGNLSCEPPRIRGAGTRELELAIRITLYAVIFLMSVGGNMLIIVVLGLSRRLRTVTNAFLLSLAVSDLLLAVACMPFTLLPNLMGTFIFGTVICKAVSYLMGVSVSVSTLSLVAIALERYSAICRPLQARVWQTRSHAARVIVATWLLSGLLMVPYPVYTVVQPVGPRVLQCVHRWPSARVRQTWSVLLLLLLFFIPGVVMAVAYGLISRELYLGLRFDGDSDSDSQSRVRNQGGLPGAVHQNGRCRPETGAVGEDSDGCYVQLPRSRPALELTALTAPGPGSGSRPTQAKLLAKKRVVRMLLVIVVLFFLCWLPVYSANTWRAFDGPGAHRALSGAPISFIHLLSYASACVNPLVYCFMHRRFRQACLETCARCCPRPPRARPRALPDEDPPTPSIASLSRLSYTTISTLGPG

[8] = biological target: T1, Delta-type opioid receptor; assay: Inhibition of [35S]GTP-gamma-S binding to human delta opioid receptor expressed in CHO cells; format: functional, cell-based; outline: as §3
[9] = biological target: T5, Cholecystokinin receptor (Homo sapiens) (UniProt P32239+P32238); assay: Antagonist activity at CCK receptor by inhibition of CCK8-induced muscle contraction in unstimulated GPI/LMMP; format: functional; conditions: Cavia porcellus; target entry is the homologue from another species
Outline: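 Male Hartley guinea pig ileum LMMP strips, 1 g tension, oxygenated Krebs bicarbonate buffer, 37 °C; 67 mM KCl sets maximal contractility. Initial noncumulative CCK-8 dose-response curve built. Test compound added without electrical stimulation; 3 min later the CCK-8 curve was rebuilt at an antagonist dose giving about a 3-fold rightward shift. Ke is the antagonist concentration halving CCK-8 activity.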

[10] = biological target: Mu-type opioid receptor (Rattus norvegicus) (UniProt P33535); assay: as §2; format: functional, cell-based; outline: as §3
[11] = biological target: T5, Cholecystokinin receptor (Homo sapiens); assay: Agonist activity at CCK receptor of guinea pig ileum at 1 uM; format: functional, tissue-based; conditions: Cavia porcellus, target entry is the homologue from another species
Outline: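 Guinea pig ileum LMMP strips (male Hartley), 20-mL baths, 1 g tension, oxygenated Krebs bicarbonate buffer, 37 °C. Tissue first challenged with 67 mM KCl to set maximal contraction. Test compound added to the bath; agonist activity taken as contraction height as a percentage of the maximal KCl contraction (A50).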

Delta-type opioid receptor (Mus musculus, UniProt P32300), sequence (P32300 whole entry): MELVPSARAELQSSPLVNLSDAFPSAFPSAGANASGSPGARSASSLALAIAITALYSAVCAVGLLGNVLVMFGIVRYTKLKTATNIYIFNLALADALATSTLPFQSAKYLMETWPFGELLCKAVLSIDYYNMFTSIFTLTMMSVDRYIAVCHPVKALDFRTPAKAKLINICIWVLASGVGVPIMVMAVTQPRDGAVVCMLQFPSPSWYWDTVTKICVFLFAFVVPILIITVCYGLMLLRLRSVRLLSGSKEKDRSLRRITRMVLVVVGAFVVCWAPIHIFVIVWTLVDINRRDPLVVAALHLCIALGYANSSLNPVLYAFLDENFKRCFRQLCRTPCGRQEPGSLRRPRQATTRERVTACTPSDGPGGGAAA
T1 sequence (P41143 whole entry): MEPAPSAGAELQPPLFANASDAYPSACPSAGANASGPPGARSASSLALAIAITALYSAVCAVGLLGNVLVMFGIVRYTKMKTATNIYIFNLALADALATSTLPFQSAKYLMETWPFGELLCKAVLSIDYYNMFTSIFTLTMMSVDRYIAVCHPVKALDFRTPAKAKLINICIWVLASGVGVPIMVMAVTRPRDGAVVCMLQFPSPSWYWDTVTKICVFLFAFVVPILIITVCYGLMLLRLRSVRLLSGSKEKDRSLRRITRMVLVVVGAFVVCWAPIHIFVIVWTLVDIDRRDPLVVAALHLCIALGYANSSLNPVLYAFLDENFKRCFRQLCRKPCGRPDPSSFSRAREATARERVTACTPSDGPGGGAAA
Mu-type opioid receptor (Cavia porcellus, UniProt P97266), sequence (P97266 whole entry): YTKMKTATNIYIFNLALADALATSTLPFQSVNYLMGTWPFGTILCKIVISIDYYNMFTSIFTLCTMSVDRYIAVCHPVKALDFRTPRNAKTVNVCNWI
T2 sequence (P33535 whole entry): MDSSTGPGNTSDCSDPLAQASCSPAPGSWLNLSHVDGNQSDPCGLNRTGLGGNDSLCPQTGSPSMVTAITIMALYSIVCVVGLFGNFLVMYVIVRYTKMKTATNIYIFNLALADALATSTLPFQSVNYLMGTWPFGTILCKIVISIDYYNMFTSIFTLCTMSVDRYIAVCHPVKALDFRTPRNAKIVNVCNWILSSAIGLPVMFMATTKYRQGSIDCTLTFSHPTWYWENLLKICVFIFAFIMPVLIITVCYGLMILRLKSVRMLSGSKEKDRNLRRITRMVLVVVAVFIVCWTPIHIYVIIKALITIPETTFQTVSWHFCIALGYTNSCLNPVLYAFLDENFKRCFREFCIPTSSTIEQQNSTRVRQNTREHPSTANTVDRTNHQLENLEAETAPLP
Mu-type opioid receptor (Rattus norvegicus), sequence (P33535 whole entry): as above

CC(=O)N[C@@H](Cc1c[nH]c2ccccc12)C(=O)N[C@@H](CCCCNC(=O)Nc1ccccc1Cl)C(=O)N[C@@H](CC(=O)O)C(=O)N(C)[C@@H](Cc1ccccc1)C(=O)NNC(=O)[C@H](Cc1ccccc1)NC(=O)CNC(=O)[C@@H](C)NC(=O)[C@@H](N)Cc1ccc(O)cc1
IC50 (Mu-type opioid receptor [1]): 200 nM
Ki [2]: 0.48 nM
Log IC50 [2]: -8.95
Ki (Mu-type opioid receptor [3]): 0.92 nM
Log IC50 (Mu-type opioid receptor [3]): -8.67
Ki ([4]; hek293): 1000 nM
Log IC50 ([4]; hek293): -5.99
IC50 [5]: 26 nM
EC50 (Mu-type opioid receptor [6]; cho): 15 nM
Ki ([7]; hek293): 1700 nM
Log IC50 ([7]; hek293): -5.76
EC50 ([8]; cho): 1.3 nM

CCCC[C@H](NC(=O)[C@H](Cc1c[nH]c2ccccc12)NC(C)=O)C(=O)N[C@@H](CC(=O)O)C(=O)N(C)[C@@H](Cc1ccccc1)C(=O)NNC(=O)[C@H](Cc1ccccc1)NC(=O)CNC(=O)[C@@H](C)NC(=O)[C@@H](N)Cc1ccc(O)cc1
IC50 (Mu-type opioid receptor [1]): 62 nM
Ki [2]: 5.2 nM
Log IC50 [2]: -7.97
Ki (Mu-type opioid receptor [3]): 5.3 nM
Log IC50 (Mu-type opioid receptor [3]): -7.96
IC50 [5]: 5.1 nM
EC50 (Mu-type opioid receptor [6]; cho): 5.2 nM
EC50 ([8]; cho): 0.53 nM

CCCC[C@H](NC(=O)[C@@H](Cc1c[nH]c2ccccc12)NC(=O)OC1C2CC3CC(C2)CC1C3)C(=O)N[C@@H](CC(=O)O)C(=O)N[C@@H](Cc1ccccc1)C(=O)NNC(=O)[C@H](Cc1ccccc1)NC(=O)CNC(=O)[C@@H](C)NC(=O)[C@@H](N)Cc1ccc(O)cc1 (stereo partly drawn)
IC50 (Mu-type opioid receptor [1]): 1200 nM
IC50 [2]: 7.76 nM
Ki [2]: 3.4 nM
IC50 (Mu-type opioid receptor [3]): 37.2 nM
Ki (Mu-type opioid receptor [3]): 16 nM
IC50 [4]: 575 nM
Ki [4]: 560 nM
IC50 [5]: 84 nM
EC50 (Mu-type opioid receptor [6]): 240 nM
IC50 [7]: 933 nM
Ki [7]: 930 nM
EC50 [8]: 5.6 nM

CCCC[C@H](NC(=O)[C@H](CC(=O)O)NC(=O)[C@H](Cc1ccccc1)NN[C@@H](Cc1ccccc1)C(=O)NCC(=O)N[C@H](C)C(=O)N[C@@H](Cc1ccc(O)cc1)C(=O)O)C(=O)N[C@H](Cc1cn(C(=O)OC(C)(C)C)c2ccccc12)C(=O)O
Ke [9]: 6.5 nM
Emax [10]: 170%
Activity [11]: 0%
Emax [8]: 100%

CCCC[C@@H](C(=O)N[C@@H](Cc1cn(C(C)=O)c2ccccc12)C(=O)O)N(C(=O)Nc1ccccc1Cl)C(=O)[C@H](CC(=O)O)NC(=O)[C@H](Cc1ccccc1)N(C)N[C@@H](Cc1ccccc1)C(=O)NCC(=O)N[C@H](C)C(=O)N[C@@H](Cc1ccc(O)cc1)C(=O)O
Ke [9]: 150 nM
Emax [10]: 33%
Activity [11]: 0%
Emax [8]: 81%

CCCC[C@H](NC(=O)[C@H](CC(=O)O)NC(=O)[C@H](Cc1ccccc1)NN[C@@H](Cc1ccccc1)C(=O)NCC(=O)N[C@H](C)C(=O)N[C@@H](Cc1ccc(O)cc1)C(=O)O)C(=O)N[C@H](Cc1cn(C(=O)OC2C3CC4CC(C3)CC2C4)c2ccccc12)C(=O)O (stereo partly drawn)
Emax [10]: 60%
Activity [11]: 0%
Emax [8]: 61%

CCCC[C@H](NC(=O)[C@H](Cc1c[nH]c2ccccc12)NC(C)=O)C(=O)N[C@@H](CC(=O)O)C(=O)N[C@@H](Cc1ccccc1)C(=O)NNC(=O)[C@H](Cc1ccccc1)NC(=O)CNC(=O)[C@@H](C)NC(=O)[C@@H](N)Cc1ccc(O)cc1
IC50 (Mu-type opioid receptor [1]): 28 nM
IC50 [2]: 53.7 nM
Ki [2]: 23 nM
IC50 (Mu-type opioid receptor [3]): 61.7 nM
Ki (Mu-type opioid receptor [3]): 26 nM
IC50 [5]: 36 nM
EC50 (Mu-type opioid receptor [6]): 76 nM
IC50 [7]: 1320 nM
Ki [7]: 1300 nM
EC50 [8]: 54 nM

Source: ChEMBL document CHEMBL1138152, “Design and synthesis of novel hydrazide-linked bifunctional peptides as delta/mu opioid receptor agonists and CCK-1/CCK-2 receptor antagonists” (J Med Chem, 2006)
